Source: PubChem BioAssay (The Scripps Research Institute Molecular Screening Center)
Hits are enriched below; roughly 0.58% of the tested compounds scored in any of these assays.
TRPML3 ag: human TRPML3 channel agonists, primary screen, cell-based, HEK293 TRPML3-YFP, Fluo-8 calcium fluorescence, 3 µM | activation, % at 3 µM | 220,000 tested, 0.29% active | 100% = the carbachol control signal | Mucolipin-3 (Homo sapiens), Q8TDD5;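 active = activation above its plate's cutoff, the mean activation of the plate's test wells plus 3 SD, cut at about 12% in these data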;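 note: 0% = DMSO only wells and 100% = carbachol wells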
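system = HEK293 cells stably carrying human TRPML3-YFP | doses = one concentration, 3 µM nominal, 0.3% DMSO | timing = dye loading 1 h 37 °C then 30 min ambient, 125 s read | detection = Fluo-8 calcium dye fluorescence, ex 470-495, em 515-575 nm | benchmarks = high control carbachol 87 µM, low control DMSO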
OXTR potentiator: human OXTR potentiators, primary screen, fluorescence, CHO-OTR cells, Fluo-8 calcium; 320,000 tested, 0.061% active; activation, % at 3 µM; Fluo-8 calcium fluorescence, potentiator mode; 0% = oxytocin EC15, 100% = EC100; AID 2445, 2010; Oxytocin receptor (Homo sapiens), P30559;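 active = activation above that plate's cutoff, the mean activation of tested compounds plus 3 SD, cut at about 6.6% in these data, passing the limit was not always enough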;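 note: 100% uses oxytocin at 75 nM as the full agonist control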
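Assay system: CHO cell line stably expressing human OTR. Reagent: EC15 oxytocin agonist. Dosing: single dose, 3.0 µM nominal final compound concentration. Timing: compound 6 min at room temperature before oxytocin, 100 s read. Signal: kinetic Fluo-8 calcium fluorescence. Controls: oxytocin EC15 low and EC100 high.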
OXTR ag: human OXTR agonists, primary screen, fluorescence, CHO-OTR cells, Fluo-8 calcium; Oxytocin receptor (Homo sapiens), P30559; Fluo-8 calcium fluorescence; normalized: DMSO 0%, oxytocin 100%; activation, % at 3 µM; 320,000 tested, 0.32% active; AID 2435, 2010;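 active = activation above the mean of all tested compounds plus 3 SD, cutoff set per screening run, cut at about 20% in these data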;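 note: peak over basal fluorescence ratio from a 100 s FLIPR kinetic read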
V1R ag counter: agonists of human V1a receptor, primary screen, counter-screen for OXTR agonist project, fluorescence, CHO-V1R cells. activation, % at 3 µM. 320,000 tested, 0.25% active. AID 2797, 2010. Fluo-8 calcium fluorescence, agonist mode; 0% DMSO, 100% 3 nM vasopressin;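 active = activation above the mean activation of all tested compounds plus 3 SD, per screening run, cut at about 20% in these data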;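 note: signal is peak over basal fluorescence ratio across a 100 second FLIPR read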
Target sequence (P37288 whole entry, looked up): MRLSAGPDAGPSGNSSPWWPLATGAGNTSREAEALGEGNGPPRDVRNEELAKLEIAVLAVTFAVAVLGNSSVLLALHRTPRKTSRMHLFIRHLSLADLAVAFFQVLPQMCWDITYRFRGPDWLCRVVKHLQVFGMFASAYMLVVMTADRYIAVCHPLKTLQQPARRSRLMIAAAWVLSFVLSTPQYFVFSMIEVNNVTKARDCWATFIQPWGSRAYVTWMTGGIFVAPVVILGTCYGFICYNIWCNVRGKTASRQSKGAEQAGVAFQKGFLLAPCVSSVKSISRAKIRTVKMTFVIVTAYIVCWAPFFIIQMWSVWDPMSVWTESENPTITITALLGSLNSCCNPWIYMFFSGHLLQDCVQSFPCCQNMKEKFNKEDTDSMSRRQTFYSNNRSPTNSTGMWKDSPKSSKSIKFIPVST
zfTRPN1 agonist: zebrafish TRPN1 channel agonists, primary screen, cell-based, HEK293, calcium fluorescence. HEK293 zebrafish TRPN1-YFP, Fluo-8 calcium fluorescence; 100% = response to 87 µM carbachol. activation, % at 3 µM. 220,000 tested, 0.18% active;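 active = activation above its plate's cutoff, the mean activation of test wells on that plate plus 3 SD, cut at about 19% in these data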;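 note: 0% = DMSO alone and 100% = 87 µM carbachol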
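Control set: carbachol 87 µM as high control, DMSO as low control; system: HEK293 stable line with zebrafish TRPN1-YFP; read-out: % activation versus carbachol response; detection: intracellular calcium fluorescence with Fluo-8; doses: single test compound dose, 3 µM nominal, 0.3% DMSO; schedule: dye 1 h 37 °C plus 30 min RT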
The depositor's hits bear a star; x = no result given.

SMILES	TRPML3 ag	OXTR potentiator	OXTR ag	V1R ag counter	zfTRPN1 agonist
Cc1ccc(S(=O)(=O)/N=C2/NC(=O)/C(=C/c3cc([N+](=O)[O-])ccc3O)S2)cc1	x	-13	26*	34*	x
O=C(Nc1ccc([N+](=O)[O-])cc1)N1CCCCC1	1	-10	-1	0	1
Cc1ccc(O)c(C(=O)c2cc(C#N)c(=O)n(-c3nccs3)c2)c1	19*	-15	66*	54*	45*
O=C(CCNC(=O)c1ccccc1Cl)NCC(c1ccc(F)cc1)N1CCOCC1 (stereo not drawn)	x	-8	-1	-1	x
CCOCCn1c(CN2CCOCC2)nc2c1c(=O)[nH]c(=O)n2C	1	-4	-1	2	2
C/C(=N/NC(=O)CNC(=O)c1cccs1)c1ccco1	1	3	1	0	3
O=C(CN1C(=O)NC2(CCCCCC2)C1=O)c1ccc(Cl)s1	x	-3	0	1	x
CC1CN(C(=O)c2ccc(S(=O)(=O)Nc3cccc(C(F)(F)F)c3)cc2)CC(C)O1 (stereo not drawn)	x	-21	26*	21*	x
O=C(c1ccc([N+](=O)[O-])cc1)N(Cc1ccc(Br)cc1)N1C(=O)CCCC1=O	95*	-7	2	1	47*
N=C1/C(=C/c2coc3ccccc3c2=O)C(=O)N=C2SC(c3ccco3)=NN12	6	2	11	5	15
COc1ccc(CNc2ncnc3c2[nH]c2cc(OC)c(OC)cc23)cc1	3	-12	1	1	4
CN1CCC(N(C)S(=O)(=O)c2ccc(NC(=O)COc3ccc(Cl)cc3)cc2)CC1	x	-10	25*	24*	x
O=C(NCc1ccc2c(c1)OCO2)C1CC(=O)N(CCc2ccc(Cl)cc2)C1 (stereo not drawn)	x	-10	0	1	x
CCCN(CC(=O)Nc1ccccc1C)C(=O)c1ccc2c(c1)S(=O)(=O)N=C1CCCCCN12	x	-2	1	0	x
O=C(Cn1nnc(-c2ccccc2NC(=O)c2ccccc2F)n1)NC1CCCC1	0	1	47*	49*	1
Cc1n[nH]c(C)c1N1C(=O)c2cccc3c(N4CCCCCC4)ccc(c23)C1=O	86*	-24	146*	150*	125*
O=C(c1ccc(S(=O)(=O)Nc2ccccc2)cc1)N1CCCC(C(F)(F)F)C1 (stereo not drawn)	x	-16	36*	43*	x
O=C(NNC(=O)c1ccc[nH]1)c1cccc(C(F)(F)F)c1	x	-7	-1	-1	x
Cc1ccc(OCc2nnc(SC(C)C(=O)O)n2-c2ccccc2)cc1 (stereo not drawn)	x	-18	0	0	x
COc1ccccc1-n1c(=O)oc2ccc(Cl)cc2c1=O	12*	-20	12	12	24*
CCOc1ccc(-c2c(C(=O)N/N=C(\C)c3cccs3)nnn2-c2nonc2N)cc1	x	-6	4	11	x
Cc1ccc(Oc2ncccc2C(=O)NCC(=O)O)cc1	1	-6	1	1	0
Cc1ccc(NS(=O)(=O)c2ccc(C(=O)N3CC(C)CC(C)C3)cc2)cc1 (stereo not drawn)	x	-22	69*	43*	x
COc1ccc(C2(C)NC(=O)N(CC(=O)c3cc(C)n(C4CC4)c3C)C2=O)cc1 (stereo not drawn)	x	-16	49*	45*	x
O=C1CCN2C=Nc3cccc4ccc1c2c34	8	-14	38*	29*	7
SMILES	TRPML3 ag	OXTR potentiator	OXTR ag	V1R ag counter	zfTRPN1 agonist
COc1ccc(C(=O)NC(=S)NNC(=O)c2ccccc2C)cc1	x	-22	58*	60*	x
Cc1ccc2c(c1)N(CC(=O)N1CCCC1)C(=O)C(C)O2 (stereo not drawn)	x	7	1	0	x
O=C1c2ccccc2-c2onc3ccc(NCCCn4ccnc4)c1c23	-1	-11	82*	45*	-1
C=CCN(CC=C)S(=O)(=O)c1ccc2nc(NC(=O)C(C)C)sc2c1	1	-20	29*	22*	2
CC1=NN(c2ccccc2)C(=O)/C1=C\C=C1\N(C)c2ccccc2C1(C)C	5	-13	31*	36*	15
CC(C)CSC1=NSC2=NC(=O)/C(=C\c3coc4ccccc4c3=O)C(=N)N12	13*	-21	121*	43*	21*
Cc1ccc(S(=O)(=O)N2c3ccccc3-c3c(ssc3=S)C2(C)C)cc1	1	-10	-3	0	-1
CCOC(=O)/C(=C\C=C1/Sc2ccccc2N1CC)C(C)=O	20*	-12	60*	40*	30*
CC(=O)Nc1ccc(N2C(=O)c3cccc4c(O)ccc(c34)C2=O)cc1	x	-27	172*	174*	x
CCC1(c2ccccc2)NC(=O)N(CC(=O)Nc2ccc(S(=O)(=O)NC3=NCCCCC3)cc2)C1=O (stereo not drawn)	x	0	1	0	x
CC(=O)c1cccc(S(=O)(=O)NCCC(=O)O)c1	1	1	1	1	1
Cn1c(SCc2ccc(F)cc2Cl)nc2ccccc2c1=O	x	-7	1	2	x
CC(=O)c1ccccc1NC(=O)CSc1nnc2ccccn12	1	-2	-1	1	0
N#C/C(=N\Nc1ccc(Cl)cc1)C(N)=S	16*	-18	17	13	25*
CN(C)c1ccc(/C=C(\C#N)C(=O)c2ccccc2)cc1	38*	-24	80*	53*	58*
O=C(O)c1cc2c(cc1Br)OCCCO2	0	-5	0	0	19*
Cc1ccc(N2C(=O)N(CC(=O)N3CCCc4ccccc43)C(=O)C2C)cc1 (stereo not drawn)	0	2	-1	0	-2
Cc1ccc(C2=NS(=O)(=O)N(C)C(C(=O)NC3CCCCC3)=C2)cc1	x	-6	1	5	x
Cc1ccc(N(CC(=O)NC2CCCCC2)S(=O)(=O)c2cccs2)cc1	x	2	0	0	x
CCOc1ccc(N=C2NC(=O)S/C2=C\c2ccc(Cl)cc2)cc1	1	-12	-1	1	2
C=CCn1c(SC(C)CC)nc(O)cc1=O (stereo not drawn)	3	-32	46*	30*	2
Cc1ccc(C(=O)NNC(=S)NC(=O)c2ccc(Cl)cc2Cl)cc1	43*	-14	101*	117*	70*
CN(C)c1ccc(C(=O)/C=C/c2ccc(Br)cc2)cc1	0	-9	-1	0	0
CC(C)c1cc(=O)oc2c3c4c(cc12)CCCN4CCC3	0	-4	-1	-1	0
